Values joined by “and” are separate entries in the source; they are usually repeats but may differ in a detail not shown here. Equal values may be shown once.
Biological target: T1, Alpha-1D adrenergic receptor (Homo sapiens, UniProt P25100)
T1 sequence (P25100 whole entry): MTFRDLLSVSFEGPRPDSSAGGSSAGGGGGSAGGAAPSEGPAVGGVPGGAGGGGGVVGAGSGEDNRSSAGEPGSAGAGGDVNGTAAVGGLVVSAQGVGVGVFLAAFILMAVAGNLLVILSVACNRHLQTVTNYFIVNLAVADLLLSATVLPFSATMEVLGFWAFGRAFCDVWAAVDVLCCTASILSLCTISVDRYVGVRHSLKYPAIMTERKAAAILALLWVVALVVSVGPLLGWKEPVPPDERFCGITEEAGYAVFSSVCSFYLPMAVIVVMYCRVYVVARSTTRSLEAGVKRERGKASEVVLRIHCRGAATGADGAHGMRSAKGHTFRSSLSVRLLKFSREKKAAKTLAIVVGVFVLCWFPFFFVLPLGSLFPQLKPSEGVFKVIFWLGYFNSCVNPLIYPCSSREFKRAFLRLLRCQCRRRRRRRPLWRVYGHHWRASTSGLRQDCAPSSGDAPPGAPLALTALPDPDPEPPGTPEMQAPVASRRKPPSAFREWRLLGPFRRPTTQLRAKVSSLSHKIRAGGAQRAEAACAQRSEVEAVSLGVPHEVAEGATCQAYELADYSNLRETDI
Test: Binding affinity determined by displacement of [3H]prazosin from alpha-1D adrenergic receptor
Procedure, shortened: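 Radioligand displacement binding with [3H]prazosin at the alpha-1d adrenoceptor. Incubation ran 30 min, with 4 h used for one earlier reference compound. Results were expressed as pKi.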

Question: Which Ki does the source give for `CC1=NC(C)=C(C(=O)NCCCN2CCC(c3ccccc3)(c3ccccc3)CC2)C(c2ccc([N+](=O)[O-])cc2)C1C(N)=O` (stereo unspecified) [2,6-Dimethyl-4-(4-nitro-phenyl)-1,4-dihydro-pyridine-3,5-dicarboxylic acid 3-amide 5-{[3-(4,4-diphenyl-piperidin-1-yl)-propyl]-amide}] here?
Answer: The Ki was 224 nM and 223 nM.
